Compound activity from PubChem BioAssay.
In the library only some 2.1% were active in any assay of this set; here they are far more common.
IMP-1 inh – inhibitors of Pseudomonas aeruginosa IMP-1 metallo-beta-lactamase; purified IMP-1, nitrocefin hydrolysis, epi-absorbance fluorescence; actives 0.45% (n = 290,000); inhibition, % at 5.6 µM;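 active means inhibition above the mean plus 3 SD of all compounds in the same screening run, cut at about 4.5% in these data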;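 further: 0% = IMP-1 with DMSO and 100% = DMSO wells lacking enzyme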
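Material – recombinant IMP-1 enzyme, purified · Amount – IMP-1 0.2 nM before substrate addition · Medium – HEPES buffer pH 7.1 with ZnSO4 and Brij 35 · Timing – 25 °C, 15 min preincubation, 25 min reaction · Measured by – plate fluorescence quenching by hydrolysis product, ex 480/em 530 nm · Read-out – percent enzyme inhibition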
PKA-R1A act – activators of PKA-R1A complex; P00514+P68181; PKA-R1A dissociation, Cy5-IP20 fluorescence polarization; scaled: DMSO 0%, 113 µM cGMP 100%; activation, % at 11.4 µM; actives 0.083% (n = 340,000); AID 504707;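 active means percent activation above the mean of all tested compounds plus 3 SD, cut at about 19% in these data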;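 further: higher means more PKAc released from R1A so a rise in polarization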
PKA-R2B activ – activators of human PKA-R2B complex; actives 0.079% (n = 340,000); P22694+P31323; PKA-R2B holoenzyme dissociation, Cy5-IP20 fluorescence polarization; R2B truncated from residue 108, S112A mutant; 0% DMSO only, 100% 113 µM cGMP; activation, % at 11.4 µM;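 active means activation above a cutoff set at the mean over all compounds plus 3 SD, cut at about 18% in these data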;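 further: higher means more holoenzyme dissociation and a rise in polarization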
Target sequence (P31323 whole entry, looked up, other chains not shown, the tested form may be a part): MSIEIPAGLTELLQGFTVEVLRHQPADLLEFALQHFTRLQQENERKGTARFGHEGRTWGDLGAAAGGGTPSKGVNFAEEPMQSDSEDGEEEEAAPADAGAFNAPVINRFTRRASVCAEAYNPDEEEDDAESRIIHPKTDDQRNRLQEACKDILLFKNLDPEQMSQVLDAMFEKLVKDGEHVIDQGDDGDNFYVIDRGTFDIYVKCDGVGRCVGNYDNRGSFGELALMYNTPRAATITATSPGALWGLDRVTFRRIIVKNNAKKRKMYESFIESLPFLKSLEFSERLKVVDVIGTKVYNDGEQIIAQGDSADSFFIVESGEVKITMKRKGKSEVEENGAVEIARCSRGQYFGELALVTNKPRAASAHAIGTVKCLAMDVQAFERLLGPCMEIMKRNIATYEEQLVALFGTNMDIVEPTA
MsrA inhibitor – inhibits bovine methionine sulfoxide reductase A. inhibition, % at 15.5 µM. AID 651718. actives 0.75% (n = 360,000). purified bovine MsrA, absorbance read-out;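 further: 0% = vehicle wells with enzyme and 100% = reference inhibitor wells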
VIM-2 inh – blocks Pseudomonas aeruginosa VIM-2 metallo-beta-lactamase | purified VIM-2, nitrocefin hydrolysis, epi-absorbance fluorescence | inhibition, % at 5.6 µM | actives 0.89% (n = 290,000) | AID 1527;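 active means inhibition above the mean of all tested compounds plus 3 SD, cutoff set per screening run, cut at about 7.5% in these data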;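 further: red hydrolysis product quenches plate fluorescence so inhibitors raise well fluorescence; 0% = enzyme with DMSO and 100% = DMSO without enzyme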
bovine MsrA act – activates bovine MsrA enzyme | purified bovine MsrA, absorbance read-out | activation, % at 10.6 µM | actives 0.3% (n = 360,000) | AID 602163; in the data active means activation above about 7.5%;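 further: 0% = vehicle and 100% = reference activator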
MsrA conf – confirmation of bovine MsrA inhibitors; shares compounds with MsrA inhibitor; purified bovine MsrA, absorbance read-out; inhibition, % at 15.5 µM; actives 41% (n = 2,300); AID 651822;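 further: coupled to thioredoxin reductase with NADPH and selenocystamine and DMSO as substrate; 0% = vehicle only and 100% = full effect of reference inhibitor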
The depositor's hits bear a star; nt = not tested or not shown; ! = a repeat was not active. Unless noted, no stated cut-off is given here; in the data, active means inhibition above about 4.5%; inactive means the rest.

SMILES	IMP-1 inh	PKA-R1A act	PKA-R2B activ	MsrA inhibitor	VIM-2 inh	bovine MsrA act	MsrA conf
CCN(CC)S(=O)(=O)c1ccc(N/N=C/c2ccc(O)cc2)nc1	-3	-12	12	5.7*	-2	-4	4.9*
C/C(=N\Nc1ccc(S(N)(=O)=O)cc1[N+](=O)[O-])c1cccnc1	-5	3	9	11*	-3	-6	10*
COc1cc(NC(=O)/C=C/c2ccccc2)c(C(=O)O)cc1OC	-1	-25	-18	4.7*	-2	-15	3
CCC1SC2=NC(C)=C(C(=O)OCCOC)C(c3ccc(C(=O)OC)cc3)N2C1=O (stereo unspecified)	-2	-9	3	4.9*	0	-2	2
COc1ccc(-c2nc(C)c(C(C)=O)n2O)cc1[N+](=O)[O-]	-1	2	-10	4.8*	1	-4	3
O=C(NCCN1C(=O)S/C(=C\c2ccc(OC(F)F)cc2)C1=O)c1cnccn1	-2	4	-1	5.1*	-2	-7	2
CC1CC(=O)NN=C1c1ccc(N(C)C)c([N+](=O)[O-])c1 (stereo unspecified)	-3	5	9	4.7*	-5	-5	4
OCc1ccccc1O[C@@H]1O[C@H](CO)[C@@H](O)[C@H](O)[C@H]1O	-5	-6	-1	0	-3	-7	nt
CCOC(=O)[C@]12CCCC=C1N(CCc1ccc(OC)c(OC)c1)C(=O)[C@H](CC(=O)NCC13CC4CC(CC(C4)C1)C3)C2	nt	nt	nt	2	nt	nt	nt
CCN(CC)S(=O)(=O)c1ccc2c(c1)N(CC(=O)NCCc1ccc(S(N)(=O)=O)cc1)C(=O)CO2	-2	5	0	0	-3	3	nt
CC(C)c1ccc(/C=c2\sc3nc(-c4ccncc4)nn3c2=O)cc1	-4	2	3	0	-1	-2	nt
COc1cc(F)ccc1-c1csc(C(O)(c2ccccc2)C(F)(F)F)n1 (stereo unspecified)	nt	nt	nt	4	nt	-1	nt
[O-][n+]1ccccc1C(O)CSc1ccccc1 (stereo unspecified)	nt	nt	nt	0	nt	nt	nt
CCOC(=O)C1CSCCS(=O)(=O)N1Cc1ccccc1F (stereo unspecified)	nt	nt	nt	1	nt	nt	nt
CN(C)c1ccc(/C=N/NC(=O)CCc2c[nH]c3ccccc23)cc1	-2	7	-4	5.5*	-4	-2	3
COc1cc(/C=N\Nc2nc3ccccc3o2)cc(OC)c1OC	-2	-6	4	5.2*	-3	-4	3
CCOc1ccccc1/C=N\Nc1cnn(Cc2ccccc2)c(=O)c1Cl	-1	-12	-11	2	-3	-1	nt
S=c1[nH]nc(-c2ccc3ccccc3n2)n1-c1ccccc1	-3	2	1	2	2	-4	nt
C[C@H](C(=O)O)c1cccc(C(=O)c2ccccc2)c1	nt	-10	-11	-2	nt	-4	nt
CC(Oc1ccc(Cl)cc1)C(=O)NCCN1C(=O)S/C(=C\c2cccnc2)C1=O (stereo unspecified)	-5	-3	-12	2	-4	0	nt
COc1ccccc1CNC(=O)c1cc(S(=O)(=O)N2CCN(c3ccccc3)CC2)ccc1Cl	nt	-5	5	0	nt	-1	nt
CCN(CC)S(=O)(=O)c1ccc(N=Cc2c(C)c(C#N)c(=O)n(C)c2O)cc1	0	18	11	5.1*	-2	-2	7.3*
Cc1[nH]n(-c2ccc([N+](=O)[O-])cc2)c(=O)c1C=NCC1CCCO1 (stereo unspecified)	-1	nt	nt	6.8*	-4	-10	5.3*
O=C(OCN1C(=O)c2ccccc2C1=O)c1cccnc1SC(F)F	-1	-5	-9	1	-1	1	nt
CCCn1c(C)cc(/C=C(\C#N)C(=O)O)c1C	0	-10	1	6.8*	-4	-8	4
SMILES	IMP-1 inh	PKA-R1A act	PKA-R2B activ	MsrA inhibitor	VIM-2 inh	bovine MsrA act	MsrA conf
O=C(N/N=C\C=C\c1ccc2c(c1)OCO2)C1COc2ccccc2O1 (stereo unspecified)	1	-9	-12	4.8*	-3	-11	3
CCOC(=O)C1CCCN(C(=O)c2ccccc2OC(F)(F)F)CC1 (stereo unspecified)	nt	nt	nt	-1	nt	-1	nt
O=C1N=C(N2C=CC(=C3C=CNC=C3)C=C2)/C(=C/N=NC(=O)c2ccccc2O)S1	-7	-2	-6	5.8*	-6	-5	6.6*
C/C=C/c1ccc(OCCOCCNCc2ccccc2)c(OC)c1	-3	-1	3	1	-1	-1	nt
O=[N+]([O-])c1ccc(OCn2cncn2)cc1	nt	-1	-13	0	nt	3	nt
CC(C(=O)NC1CCCC1)n1c(C2CCCC2)nc2ccccc21 (stereo unspecified)	nt	nt	nt	0	nt	nt	nt
O=C(O)c1cccc(Nc2nc(-c3cccnc3)nc3ccccc23)c1	-2	2	2	5.6*	0	-3	2
COc1ccc(/C=N/Nc2nn3cnnc3c3ccccc23)cc1	-7	-2	4	5.1*	6	-2	4
CN(C)c1ccc(/C=N/NC(=O)c2ccccc2)cc1	-2	-16	-8	4.7*	-1	-6	4
O=C1NC(c2ccccc2)(c2ccccc2)C(=O)N1CNc1ccccn1	nt	nt	nt	0	nt	nt	nt
COc1ccc(/C=C/C(=O)OCC(=O)Nc2ccc(S(N)(=O)=O)cc2)cc1OC	-1	-10	-2	4.8*	0	-7	2
O=C(/C=C/c1c(Cl)nc2ccccn12)N1CCCCC1	-3	0	-4	7.8*	-1	-4	4
COc1ccc(/C=C/c2cc(-c3ccc(C)cc3)o[n+]2C)cc1	-1	11	-4	5.0*	0	-6	4
CCCCCCCCCc1conc1C(=O)/C=C/c1oc2c(c1C)CCC(C)C2 (stereo unspecified)	nt	nt	nt	-1	nt	nt	nt
COc1cc(C(C#N)N2N=C(c3ccccc3)CC2c2ccccc2)ccc1O (stereo unspecified)	-2	-1	-10	4.7*	-2	-4	1
O=Cc1c(-c2ccccc2)nc2ccccn12	-4	-3	-9	13*	-2	-2	10*
CC1CC(C)CN(C(=O)c2cc3cc(Br)cc(Br)c3o2)C1 (stereo unspecified)	-2	-4	4	5.4*	1	-6	3
COc1ccc(CN2C(=O)C(CC(=O)NC(c3ccccc3)c3ccccc3)CC(C(=O)N(C)C)=C2C)cc1 (stereo unspecified)	nt	-3	-14	-1	nt	0	nt
N#C/C(=C(/O)c1ccco1)c1nc2ccccc2s1	-3	2	-5	4.8*!	-3	-14	4.6*
Cc1ccc(NC(=O)Cn2cccc2C2=NC(c3ccccc3)CO2)cc1C (stereo unspecified)	-5	4	-7	43*	-2	0	0
